Screening results from PubChem BioAssay.
FN deposition inh: fibronectin deposition inhibition; AH1F fibroblasts, Alexa488-fibronectin deposition fluorescence, overnight; inhibition, % at 12.6 µM; hit rate 0.086% among 350,000; AID 743247;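 active = mean inhibition across replicates of 30% or more, regardless of how many single replicates reach that level; inconclusive = mean under 30% yet at least half of replicates reach 30%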;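 also: positive control wells lacked labelled fibronectin entirely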
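test system = AH1F fibroblasts assembling fluorescent fibronectin matrix | quantity = 10000 AH1F cells per well | buffer or medium = DMEM plus 2% serum, read in PBS | doses = single dose, pinned | incubation = 1 h cell attachment, overnight exposure to compound and label | detection = fluorescence at 485 nm excitation, 525 nm emission | read-out basis = inhibition from reduced deposited-fibronectin fluorescence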
FGF22 binding: binders of recombinant human FGF22 by thermal shift | SYPRO orange fluorescence; percent of sucrose octasulfate shift, DMSO zero | activity (Tm shift, normalised), % at 9.99 µM | hit rate 1.5% among 340,000;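 active = mean Tm shift, scaled 0 neutral to 100 positive control, at about 1.3% or above, every replicate too, limit read from the data; inconclusive = no clear call, values can overlap the other calls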
Target sequence (Q9HCT0 whole entry, looked up): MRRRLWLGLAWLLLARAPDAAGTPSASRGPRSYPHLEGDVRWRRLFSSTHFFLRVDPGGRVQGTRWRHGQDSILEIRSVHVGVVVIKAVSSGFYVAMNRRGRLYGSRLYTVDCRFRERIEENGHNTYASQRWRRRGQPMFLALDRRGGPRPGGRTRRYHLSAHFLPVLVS
Statin myotox sup: protects C2C12 myotubes from simvastatin toxicity | ATP luminescence, 48 h; scaled: DMSO 0, geranylgeraniol control 100 | rescue of ATP level, % at 7.49 µM | hit rate 0.78% among 330,000 | AID 602340;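 active = mean ATP rescue above about 67%, or every replicate alone reaching that limit, limit read from the data, passing the limit was not always enough; inconclusive = no clear call, values can overlap the other calls; inactive = mean under the limit and some replicate under it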;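 also: myotubes were challenged with 10 µM simvastatin during compound exposure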
SIRT5 inh: sirtuin-5 (human) deacylase inhibition; inhibition, % at 15 µM; Purified SirT5, succinyl-peptide AMC, trypsin-coupled fluorescence; AID 652115; Q9NXA8; hit rate 1.1% among 330,000; in the data active = inhibition above about 15%; inconclusive = no clear call, values can overlap the other calls
Target sequence (Q9NXA8 whole entry, looked up): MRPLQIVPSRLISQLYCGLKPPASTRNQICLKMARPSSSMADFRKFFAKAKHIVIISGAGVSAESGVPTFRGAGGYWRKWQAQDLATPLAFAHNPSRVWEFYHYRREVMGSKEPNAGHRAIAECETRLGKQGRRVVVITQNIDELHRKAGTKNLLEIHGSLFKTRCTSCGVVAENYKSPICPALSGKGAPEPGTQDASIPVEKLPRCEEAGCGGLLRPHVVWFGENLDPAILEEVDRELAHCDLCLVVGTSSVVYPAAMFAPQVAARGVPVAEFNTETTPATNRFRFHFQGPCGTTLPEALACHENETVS
Ecoli rRNA inh: inhibitors of bacterial rRNA selective over humanized ribosomes; GFP signal change (wild-type ribosome), % (no concentration beside the values); hit rate 1.6% among 350,000; AID 720706; E. coli WT GFP vs humanized-ribosome RFP mutants, fluorescence, 24 h; hits give low values; DMSO median 0, no signal -100;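 active = significant combined selectivity score with lowered wild-type GFP, culture density cut under 30%, mutant RFP and density less affected; inactive = any of these conditions unmet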
E-selectin induc: induces E-selectin expression in human endothelial cells | activation, % at 7.58 µM | HUVEC E-selectin immunofluorescence imaging; normalized: neutral wells 0, TNF-alpha wells 100 | P16581 | hit rate 0.37% among 260,000;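 active = mean E-selectin-positive cell signal at least 10% of the positive control, reached in at least 60% of replicates, without over 20% cell loss; inconclusive = no rule given, readout overlaps actives, possibly toxicity-flagged; inactive = the rest, including those meeting only one limit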
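Test system: HUVEC | Signal: Immunofluorescence imaging | Read-out: Percent E-selectin-positive cells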
HepG2 tox: cytotoxic compounds in HepG2 cells | shares compounds with Ecoli rRNA inh | HepG2 viability, ATP luminescence, 72 h | activity change, negative = cytotoxicity, unspecified at 26 µM | 30 tested, under 10 active | AID 743480;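 active = compounds whose fitted half-maximal signal-loss concentration is at most twice their highest valid dose; inconclusive = flat curve with 30 to 70% signal loss, or poor fit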
AID977621: wild-type E. coli growth inhibition versus H69 humanized strain – H69 mutant RFP, wild-type GFP, cherry-pick, dose response. shares compounds with Ecoli rRNA inh. fluorescence, 24 h. activity change, negative = inhibition at 50 µM. 1,900 tested, under 10 active. AID 977621;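 active = Wild-type ribosome reporter drop at least double the humanized mutant ribosome reporter drop, growth loss under a set limit; inconclusive = no clear call, values can overlap the other calls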;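 also: wild-type GFP and H69 mutant RFP strains grown together 50/50 in each well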
AID977628: growth of wild-type and h24-humanized E. coli strains – h24 mutant RFP vs wild-type GFP, cherry-pick, dose response | shares compounds with Ecoli rRNA inh | 1,900 tested, under 10 active | E. coli WT GFP strain growth, fluorescence, 24 h | activity change, negative = inhibition at 50 µM | AID 977628;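 active = compound lowering the normal-ribosome reporter at least twice as much as the humanized-ribosome reporter, growth loss under a set limit; inconclusive = no clear call, values can overlap the other calls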;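 also: wild-type GFP and h24 humanized RFP strains co-cultured 1 to 1 per well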
The depositor's hits bear a star; ? = inconclusive; · = not tested or not shown; ! = not active in a repeat. Only some compounds are listed: those with a hit (about 4% of all), similar ones and a draw of the others.

SMILES	FN deposition inh	FGF22 binding	Statin myotox sup	SIRT5 inh	Ecoli rRNA inh	E-selectin induc	AID977621	AID977628	others
CCC1CCCCN1C(=O)CSc1nnc(-c2cccc(Cl)c2)o1 (stereo not given)	-2.8	-0.2	6.4	·	-25.5*	·	-11.7	-14.5
Cn1ccnc1SCC(=O)c1ccc(O)cc1	3.3	0.1	3.0	-2.1	7.4	-0.2	·	·
CC(C)[C@@H]1CC[C@@H](C)C[C@H]1O	-1.0	0.0	-2.2	-5.9	-14.3*	24.5	-8.08	?
O=C(O)c1cccnc1Sc1ccccc1Cl	-5.3	0.0	-3.9	-6.3	5.6	·	·	·
Nc1ccc(NC(=O)c2ccc(C(=O)Nc3ccc(N)cc3)cc2)cc1	8.1	0.0	4.0	0.7	6.3	-0.2	·	·
CC(=O)Nc1nc(C)c(-c2csc(Nc3ccccn3)n2)s1	9.5	0.1	·	-1.1	-20.4*!	2.5	0.269	·
COc1ccc(C2CC(c3cccs3)=Nc3ccccc3S2)cc1 (stereo not given)	·	0.0	?	-4.3	-25.6*	·	-1.17	?
CNC[C@@H]1OCCCC[C@@H](C)Oc2ccc(NC(=O)c3ccccc3)cc2C(=O)N([C@@H](C)CO)C[C@@H]1C	·	0.3	6.2	1.3	8.1	0.3	·	·
COc1ccccc1C1CCN(Cc2cccc([N+](=O)[O-])c2)CC1	7.3	0.1	·	-1.8	-24.4*	·	·	?
C[C@@H]1CN([C@@H](C)CO)C(=O)Cc2cc(NC(=O)Cc3cn(C)c4ccccc34)ccc2O[C@@H]1CN(C)Cc1ccc2c(c1)OCO2	·	0.0	40.8	0.8	-1.3	·	·	·
Cc1ccc(S(=O)(=O)N[C@H]2CC[C@@H](CC(=O)NC3CCCCC3)O[C@@H]2CO)cc1	12.2	0.1	0.4	-3.5	0.9	-0.4	·	·
Cc1csc2c(N3CCC(C(=O)O)CC3)ncnc12	-4.1	0.1	·	-4.2	-32.0*	0.0	·	?
O=C(Nc1nc2ccccc2n1CCN1CCOCC1)c1ccccc1	-6.4	0.0	-10.6	3.7	-16.5*	·	-31.7	-25.9
O=C(Nc1cccc(Cl)c1)c1cccc(Oc2ccc([N+](=O)[O-])cc2Cl)c1	-11.9	0.4	-1.3	·	1.5	·	·	·
CCC[N+]1(CC#CC(O)(c2ccccc2)C2CCCCC2)CCCCC1 (stereo not given)	-2.4	0.0	·	-5.8	-35.8*	·	-4.82	-11.1
CC(=O)Nc1ccc(NS(=O)(=O)c2ccc(Cl)s2)cc1	5.0	0.0	·	-1.2	-20.1*	1.3	·	?
c1ccc(Sc2ncnc3ccccc23)cc1	5.8	0.0	39.9	-0.2	-17.9*	·	·	?
CCN1[C@@H]2c3ccc(-c4ccccc4OC)c(=O)n3C[C@@H]2[C@@H](CO)[C@@H]1C(=O)N(C)C	·	-0.2	3.4	3.6	4.1	0.2	·	·
CCN(CC(=O)Nc1cccc(S(=O)(=O)N2CCCC2)c1)CC(=O)Nc1ccccc1OC	-9.2	-0.1	·	2.9	-18.1*	1.7	-8.95	-17.3
COc1cc2c(cc1[N+](=O)[O-])-c1ccc([N+](=O)[O-])cc1C2	-5.0	-0.1	19.1	·	-22.7*	0.0	·	?	HepG2 tox=-23.1
Cc1cccc(N/N=C/c2ccncc2)c1	3.2	0.1	15.7	-2.2	8.4	1.5	·	·
C[C@@H]1CCCCO[C@H](CN(C)C(=O)CCCN(C)C)[C@H](C)CN([C@@H](C)CO)C(=O)c2cc(NC(=O)Nc3cccc4ccccc34)ccc2O1	·	-1.4	·	5.3	-36.1*	-0.2	·	·	HepG2 tox=15.3
Nn1c(SCC(=O)N2CCN(S(=O)(=O)c3ccc(Cl)cc3)CC2)nnc1-c1cccs1	·	·	-21.6	·	·	·	·	·
